# High-throughput results from PubChem.
# Sampled rows, rich in hits. Any-hit rate of the full collection: about 2.4%.
# HNF4A DNA FP: change in binding of human HNF4 alpha to DNA; HNF4a-FITC DNA binding, fluorescence polarization, 1 h; activity change, % at 10 µM; 0.3% of 360,000 active; AID 1224865; in the data active means activity change above about 30%, passing the limit was not always enough
# Rpn11 inh: inhibitors of human proteasome Rpn11 | human 26S proteasome, Ub4-pepOG fluorescence polarization; 20S core pre-blocked with epoxomicin | inhibition, % at 20 µM | 0.59% of 360,000 active;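 active means inhibition at 20 µM, scaled to each plate's controls, above about 33%, limit read from the data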
# Neddyl block: blocks human cullin neddylation; P61081+Q13564; TR-FRET cullin neddylation, biochemical; inhibition, % at 25 µM; 0.58% of 360,000 active; in the data active means inhibition above about 36%
# TPT1 inhibitor: blocks Candida albicans tRNA 2'-phosphotransferase | inhibition, % at 5 µM | 0.81% of 300,000 active | recombinant caTPT1, FP RNA substrate dephosphorylation;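 active means inhibition above the mean of all tested compounds plus 3 SD, set per screening campaign, cut at about 24% in these data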;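 further: plate controls were DMSO alone for no effect and ferristatin control at 100 nM for full effect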
# CSN inh: CSN deneddylation inhibition; inhibition, % at 12.5 µM; Q92905; Purified CSN, SCF-Nedd8-OG deneddylation, fluorescence polarization; 0.38% of 360,000 active;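 active means pattern-corrected inhibition above about 35%, with an unprinted fluorescence ratio check between 0.5 and 1.5, limit read from the data, passing the limit was not always enough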;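 further: 0% = enzyme with substrate and 100% = substrate without enzyme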
# Target sequence (Q92905 whole entry, looked up, one chain of several): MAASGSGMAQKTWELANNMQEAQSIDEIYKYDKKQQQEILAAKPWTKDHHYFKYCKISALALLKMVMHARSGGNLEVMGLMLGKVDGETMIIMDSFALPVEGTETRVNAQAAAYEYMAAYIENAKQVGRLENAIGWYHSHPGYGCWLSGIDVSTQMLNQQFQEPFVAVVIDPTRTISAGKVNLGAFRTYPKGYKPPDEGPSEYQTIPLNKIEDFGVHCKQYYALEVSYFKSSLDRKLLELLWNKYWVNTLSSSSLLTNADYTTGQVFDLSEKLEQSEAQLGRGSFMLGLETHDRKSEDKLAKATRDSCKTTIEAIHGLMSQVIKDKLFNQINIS
#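 Assay system: Purified human Csn5 enzyme expressed in HEK293T cells | Amount: Enzyme 0.24 nM | Measured by: Fluorescence polarization readout | Medium: Tris/NaCl/DTT buffer, pH 7.5 | Compound dosing: One concentration, 12.5 µM, 0.25% DMSO | Times: 90 min incubation of compound, enzyme and substrate at room temperature | Control set: no-enzyme wells high, enzyme-with-substrate wells low | Read-out: % inhibition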
# Rin1 Abl inh: inhibitors of human Rin1-Abl protein interaction; P00519+Q13671; TR-FRET Rin1/Abl binding, biochemical; 0.4% of 360,000 active; AID 588664; inhibition, % at 7.35 µM; in the data active means inhibition above about 5%, passing the limit was not always enough
# TPT1 inh confirm: TPT1 (C. albicans) inhibition, confirmation. recombinant caTPT1, fluorescence polarization, RNase T1 coupled. AID 2149. inhibition, % at 5 µM. 74% of 2,400 active. shares compounds with TPT1 inhibitor;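 active means inhibition above the primary screen limit, the mean inhibition of all tested compounds plus 3 SD, cut at about 25% in these data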
# RNase T1 counter: blocks Aspergillus oryzae RNase T1, a TPT1 counter-screen; shares compounds with TPT1 inhibitor; RNase T1 cleavage, fluorescence polarization, 1536-well; inhibition, % at 5 µM; 83% of 2,400 active;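 active means inhibition above the solvent-only control well mean plus 3 SD, limit set per screening run, cut at about 23% in these data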;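 further: plate controls were DMSO wells with enzyme for no effect and wells without RNase T1 for full effect; inhibitors block cleavage so intact labeled substrate keeps polarization high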
# Target sequence (P00651 whole entry, looked up): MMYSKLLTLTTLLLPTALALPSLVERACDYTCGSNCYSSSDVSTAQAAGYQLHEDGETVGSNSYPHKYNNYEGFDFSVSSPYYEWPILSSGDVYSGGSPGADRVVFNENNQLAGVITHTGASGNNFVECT
# * = called active by the depositor; i = inactive; / = not tested or not shown.
SMILES,HNF4A DNA FP,Rpn11 inh,Neddyl block,TPT1 inhibitor,CSN inh,Rin1 Abl inh,TPT1 inh confirm,RNase T1 counter
COc1ccc(N2CCN(C(=O)c3ccc4c(c3)NC(=O)C(CSCc3c(F)cccc3Cl)N4)CC2)cc1 (configuration not stated),/,/,/,66*,/,/,12,19
CC(=O)c1cc(NC(=O)c2ccc(C)cc2)c(=O)oc1/C=C/N(C)C,96*,/,-79,156*,61*,-11,134*,135*
Cc1ccc(N/C=C/C(=O)c2sc(-c3ccccc3)nc2C)cc1,11,38,5,39*,9,2,38*,47*
O=C(Nc1ccccc1Cl)C1CC(=O)N(c2ccccc2)C1 (configuration not stated),-2,0,0,1,-4,-1,/,/
O=C(O)c1cccc(NC2=Nc3cccc4cccc2c34)c1,3,2,22,7,-1,-1,/,/
Cc1ccc2nc(Cl)c(/C=N/Nc3ccc(C(=O)O)cc3)cc2c1,0,11,/,30*,5,-3,36*,47*
CC(C)(C)C(=O)Nc1nnc(COc2ccc(Cl)cc2)s1,5,-1,5,-3,-2,0,/,/
O=C(Nc1ccc(S(=O)(=O)Nc2nccs2)cc1)c1ccc(=O)[nH]c1,-2,26,20,36*,16,-1,37*,51*
O=C(O)c1coc2ccccc12,/,/,/,-3,/,/,/,/
CN(C)c1ccc(/C=C(/NC(=O)c2ccccc2)C(=O)NCCCn2ccnc2)cc1,14,/,-6,134*,72*,1,155*,157*
COc1ccc(/C=C/c2ccc3c(Br)ccc(O)c3n2)cc1,9,18,-5,-4,-2,1,/,/
CCN(CC)c1ccc(/C=C/c2cc(-c3ccccc3)c3ccccc3n2)cc1,99,/,/,94*,92,0,87*,90*
CC(=O)NC(c1ccco1)c1ccc2cccnc2c1O (configuration not stated),0,5,13,-4,-5,7,/,/
CN1Cc2sc(NC(=S)NC(=O)c3ccccc3)c(C#N)c2CC1(C)C,/,/,/,97*,/,/,85*,90*
CCN(CC)CCCNC(=O)c1nn(-c2cccc(OC)c2)c(=O)c2ccccc12,-1,0,3,-5,-1,-2,/,/
O=c1[nH]c(=O)n(C2CCCCCC2)c(O)c1C=NCc1ccc(F)cc1,-1,6,7,-3,4,-3,/,/
CCOC(=O)c1sc2cc([N+](=O)[O-])cc(SCC(=O)OC)c2c1N,14,36,-36,29*,15,-7,35*,49*
Cn1cccc1CC(=O)N/N=C/C=C/c1ccccc1,9,2,-17,0,8,-2,/,/
CN1C/C(=C/c2ccccc2[N+](=O)[O-])C(=O)/C(=C\c2ccccc2[N+](=O)[O-])C1,-2,-11,-9,/,-1,2,/,/
Cc1ccc(Cc2c(-c3ccco3)nc3c(C)cc(Br)cn23)cc1,7,22,i,/,18,-44,/,/
CCN(CC)c1ccc(/C=C(/C#N)C(=O)NCc2ccccc2)o1,192,/,-302,189*,167,-11,197*,180*
c1csc(-c2nc(CN3CCSCC3)cs2)c1,-1,3,-4,-2,-2,-2,/,/
COc1ccc(C)cc1Nc1n[n+](-c2ccccc2)c(-c2cc([N+](=O)[O-])cc(OC)c2O)s1,207,/,-38,24*,73,-1,120*,120*
CCOc1ccc(Br)cc1S(=O)(=O)Nc1nc(CN2CCOCC2)nc2sc(C)c(C)c12,5,24,-4,31*,10,-1,27*,35*
Cc1cccn2c(=O)c(C(=O)NC3CCCCC3C)c(O)nc12 (configuration not stated),-6,4,31,2,-2,-2,/,/
SMILES,HNF4A DNA FP,Rpn11 inh,Neddyl block,TPT1 inhibitor,CSN inh,Rin1 Abl inh,TPT1 inh confirm,RNase T1 counter
CC[C@]12c3[nH]c4ccc(Cl)cc4c3CCN1C(=O)[C@@H](CC(=O)NC(C)(C)C)C[C@@H]2C(=O)N1CCN(C(=O)c2ccco2)CC1,2,1,0,/,1,3,/,/
CCN(CC)c1ccc(C=C2C(=O)OC3(CCCC3)OC2=O)cc1,0,28,-2,29*,10,4,140*,142*
Cc1ccc2nc(/C(C#N)=C/c3ccc(-c4cccc([N+](=O)[O-])c4)o3)[nH]c2c1,23,-34,-21,76*,45,-3,65*,74*
O=C(NCc1ccccc1)c1cc(C2COCCN2C(=O)C/C=C/c2ccccc2)on1 (configuration not stated),0,-2,-4,/,0,-4,/,/
Cc1nc(C)c(-c2csc(Nc3ccc(S(N)(=O)=O)cc3)n2)s1,2,-1,-13,/,-1,-2,/,/
Oc1c(C=NCc2ccc(F)cc2)[nH]c2ccc(Br)c(Cl)c12,/,/,/,54*,/,/,97*,104*
C#CCOc1ccc(/C=C2/C(=O)N(c3ccc(S(N)(=O)=O)cc3)N=C2C)cc1OC,-3,-4,-4,/,3,5,/,/
CCN(CC)c1ccc2cc(C(N)=O)c(=N)oc2c1,-22,/,-14,73*,-90,-7,71*,75*
O=C(O)C(=O)/C(=C\c1ccc(Cl)cc1)c1ccc2ccccc2n1,13,27,/,41*,12,-2,35*,49*
CCOC(=O)/C=c1\s/c(=C\c2c(OC)ccc3ccccc23)c(=O)n1CC(=O)NCC1CCCO1 (configuration not stated),14,/,17,28*,10,-3,41*,50*
COc1ccc(C(=O)Cn2nnc(-c3ccccc3NC(=O)C3CCCCC3)n2)cc1,8,16,-18,30*,7,-1,43*,54*
CCOc1ccc(/C=C(\C#N)C(=O)Nc2cccnc2)cc1,2,-3,1,-1,-8,1,/,/
Cc1cc(C)nc(SCc2nnc(SCC(=O)Nc3nccs3)n2C)n1,0,1,0,/,-4,0,/,/
COc1ccc(/C=C(\NC(=O)c2ccccc2)C(=O)OC[C@@H]2CCC[N+]3(C)CCCCC23)cc1OC (some centres not stated),1,-1,-5,1,4,0,/,/
COC(=O)c1cc(=O)n2c(sc3ccccc32)c1C#N,3,24,-89,2,-3,0,/,/
CCC1CCCCN1CCCNC(=O)c1c(O)nc2cc(C)ccn2c1=O (configuration not stated),4,-6,30,3,-3,-4,/,/
COc1ccc2oc(C(=O)NCCc3ccccc3)c(C)c2c1,1,0,34,5,6,4,/,/
